Results published in PubChem BioAssay.
Calls of active or inactive are those of the source.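 The calls were made as follows: active = growth inhibition above 25% in both replicates, a cutoff set 3 SD above the mean; inconclusive = above 25% in only one replicate; inactive = the rest.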

Experiment: S. cerevisiae growth inhibition in permissive medium (OD615), pilot counter-assay for S. cerevisiae lifespan shortening project, permissive growth control (AID 705)
Settings: OD615, 24 h, at 10 µM, stronger effect = higher value
How it was run: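 System: S. cerevisiae with engineered DeaD lifespan system / Measured by: absorbance (optical density) at 615 nm / Read-out: reduction in yeast growth (OD615) / Times: 4 h cell pre-growth, 24 h exposure at 30 °C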

Structure (SMILES) | growth inhibition
O=C(NCC1CCCO1)C1CC(=O)N(c2ccc(F)c(Cl)c2)C1 (stereo not given) | -7.27% (inactive)
Oc1cnn(-c2ccccc2)c1 | -0.88% (inactive)
Cc1c(NC(=O)c2ccc(F)cc2)c(=O)n(-c2ccccc2)n1C | -15.9% (inactive)
COC(=O)C1=CN(C(C)C)C=C(C(=O)OC)C1c1cccc(OC)c1 | -3.31% (inactive)
O=C(CSc1nnc(-c2ccccc2Cl)o1)N1CCCCC1 | -8.71% (inactive)
CC1Cc2nc(SCC(=O)Nc3nccs3)n(Cc3ccccc3)c(=O)c2S1 (stereo not given) | 4.49% (inactive)
COc1ccc(Cn2nnc3c(=O)[nH]c(C(=O)NCCc4ccc(F)cc4)nc32)cc1OC | -3.32% (inactive)
CCOC(=O)c1c(C)n(C)c2ccc(OCC(O)CN3CCN(C)CC3)cc12 (stereo not given) | -9.58% (inactive)
C=CCn1c(O)c(C2=c3ccccc3=NC2=O)sc1=Nc1ccc(O)cc1 | -4.33% (inactive)
Cc1ccc(-c2cc(C(F)(F)F)n3ncc(C(=O)NCc4ccco4)c3n2)cc1 | -5.88% (inactive)
CSc1ccc(C2C(C#N)=C(N)N(c3ccccc3)C3=C2C(=O)CCC3)cc1 (stereo not given) | -11.5% (inactive)
Cc1ccn2cc(CCNC(=O)c3ccc(Br)o3)nc2c1 | -10.6% (inactive)
COc1cccc(N2CCN(c3ncnc4c3cnn4-c3ccc(C)cc3C)CC2)c1 | 4.2% (inactive)
COc1cc(CO)cc(Br)c1OCC(=O)O | -2.25% (inactive)
COc1ccc(Cc2nnc(SC)[nH]c2=O)cc1OC | 0.615% (inactive)
COc1ccccc1CNC(=O)C1CCN(S(=O)(=O)c2cccc3cccnc23)CC1 | 5.11% (inactive)
CCOC(=O)N1CCN(C(=O)CSc2nc3c(cnn3-c3ccc(C)cc3)c(=O)[nH]2)CC1 | -0.175% (inactive)
CCOC(=O)c1ccc2nc(NC(=O)C(C)C)sc2c1 | -10.9% (inactive)
Cc1ccc(C2=CC(c3ccc(N(C)C)cc3)n3nnnc3N2)cc1 (stereo not given) | -10.6% (inactive)
Cn1c(=O)c2c(nc(CN3CCOCC3)n2CCCO)n(C)c1=O | -5.86% (inactive)

Structure (SMILES) | growth inhibition
COCCCNC(=O)Cn1cc2c(n1)CCCCC2 | 3.39% (inactive)
O=C(NCc1ccco1)c1cnccn1 | 3.99% (inactive)
CCCCn1c(CCNC(=O)CCC)nc2ccccc21 | -9.84% (inactive)
COc1ccc2[nH]c(C)c(CCN3C(=O)C4C5C=CC(C5)C4C3=O)c2c1 (stereo not given) | -3.19% (inactive)
O=C1CCc2cc(S(=O)(=O)NC(Cc3ccccc3)C(=O)NCC3CCCO3)ccc2N1 (stereo not given) | -8.29% (inactive)
CCOC(=O)c1c(N)sc(C(N)=O)c1C | -17.3% (inactive)
O=C(NCCCN1CCC(Cc2ccccc2)CC1)C1CC(=O)N(C2CCCC2)C1 (stereo not given) | 1.72% (inactive)
Cc1ccc(Cl)cc1N1CCN(C(=O)C2CCN(c3nnc(-n4cccc4)s3)CC2)CC1 | -6.07% (inactive)
CC(=O)c1c(C)[nH]c(C(=O)N2c3ccccc3CC2C)c1C (stereo not given) | -1.11% (inactive)
Cc1ccc2cc(CCNC(=O)C3CCCC3)c(=O)[nH]c2c1 | -7.07% (inactive)
CCCCN(C)CCNC(=O)Cn1c(=O)sc2ccccc21 | -0.71% (inactive)
CCOC(=O)N1CCN(c2ccc3nnnn3n2)CC1 | -4.75% (inactive)
CCCOc1ccc(C2c3c(oc4cc(C)c(C)cc4c3=O)C(=O)N2CCCN(C)C)cc1OCC (stereo not given) | -10.6% (inactive)
CCOC(=O)C1=C2N(C)c3ccccc3N2CCC1=O | 8.71% (inactive)
CCNc1nc(OCCNS(=O)(=O)c2cc(C)ccc2C)nc(N(C)C)n1 | -7.45% (inactive)
O=C(c1cc(-c2cccc(O)c2)on1)N1CCOCC1 | 1.27% (inactive)
Cc1cc(C(=O)NC2CCCC2)on1 | -11.8% (inactive)
O=C(Nc1cccc(C(F)(F)F)c1)c1cnc2n(c1=O)CCS2 | -9.46% (inactive)
Cn1c(=O)c2c(nc(CN3CCCCC3)n2Cc2c(F)cccc2Cl)n(C)c1=O | -2.88% (inactive)
CCC(C)Sc1nnc(Cc2cc(=O)[nH]c(=O)[nH]2)n1-c1ccc(F)cc1 (stereo not given) | -0.665% (inactive)
